Measurements taken from ChEMBL document CHEMBL4196032, “Conformational mimetics of the α-methyl chalcone TUB091 binding tubulin: Design, synthesis and antiproliferative activity” (Eur J Med Chem, 2018).
Activity calls are given as the source filed them. The calls are words filed in the database; no cut-off is given here.

How the values were obtained:
[1] = tested on: L1210; assay: Antiproliferative activity against mouse L1210 cells after 96 hrs by coulter counting method; assay type: functional, cell-based; settings: L1210, 96 h
Method in brief: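 Suspension cells (CEM, L1210) seeded at 60,000 cells/well together with graded compound concentrations; grown 96 h, then counted by Coulter counter. IC50 = concentration reducing cell proliferation by 50%.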

[2] = organism: Bos taurus; assay: Inhibition of calf brain tubulin polymerization at 30 uM measured for 6000 secs by spectrophotometric method
Method in brief: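 Calf brain tubulin, gel-filtered into GAB buffer (10 mM sodium phosphate, 1 mM EGTA, 25% glycerol, 0.1 mM GTP, pH 7.0) at 25 µM, degassed; compound at 30 µM. Assembly at 37 °C followed by absorbance at 350 nm up to 6000 s; DMSO and podophyllotoxin controls; normalized absorbance.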

[3] = tested on: CCRF-CEM; assay: Antiproliferative activity against human CEM cells; assay type: functional, cell-based
Method in brief: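 Suspension cells seeded at 60,000 cells/well in 96-well plates together with a range of compound concentrations. Grown 96 h, then counted by Coulter counter. IC50 taken as the concentration reducing proliferation by 50%.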

[4] = tested on: HeLa; assay: Antiproliferative activity against human HeLa cells; assay type: functional, cell-based
Method in brief: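 Cervical carcinoma cells plated at 10,000 cells/well in 48-well plates. Varied concentrations added after 24 h, then 3 days of incubation. Cells trypsinized and Coulter-counted. IC50 is the concentration giving 50% reduction of proliferation.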

[5] = tested on: HMEC-1; assay: Antiproliferative activity against human HMEC1 cells; assay type: cell-based
Method in brief: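 HMEC-1 microvascular endothelial cells plated at 20,000 cells/well in 48-well plates. 5-fold dilutions added after 24 h, then 4 days of growth. Cells trypsinized and counted by Coulter counter. IC50 is the concentration halving proliferation.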

[6] = organism: Bos taurus; assay: Inhibition of R-PT binding to calf brain tubulin after 30 mins by fluorescence assay
Method in brief: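 Competition assay: 0.2 µM R-PT premixed with 0.2 µM calf brain tubulin in GAB buffer, ligand at 0–70 µM; 30 min at 25 °C, fluorescence read at 456 nm (ex 374 nm). Binding constants derived from competition data; racemates tested.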

[7] = tested on: CCRF-CEM; assay: Antiproliferative activity against human CEM cells after 96 hrs by coulter counting method; assay type: functional, cell-based
Method in brief: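 Suspension cells (CEM, L1210) seeded at 60,000 cells/well together with graded compound concentrations; grown 96 h, then counted by Coulter counter.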

[8] = tested on: HeLa; assay: Antiproliferative activity against human HeLa cells after 3 days by coulter counting method; assay type: functional, cell-based; settings: 72 h
Method in brief: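 HeLa seeded at 10,000 cells/well; various compound concentrations added 24 h later; after 3 days incubation cells trypsinized and counted by Coulter counter.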

[9] = tested on: HMEC-1; assay: Antiproliferative activity against human HMEC1 cells after 4 days by coulter counting method; assay type: cell-based; settings: HMEC-1, 96 h
Method in brief: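 HMEC-1 seeded at 20,000 cells/well; 5-fold compound dilutions added after 24 h; 4 days proliferation, trypsinized, Coulter counted.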

[10] = biological target: Tubulin (Homo sapiens) (UniProt P68371+Q9H4B7+P0DPH7+P68366+Q13509+Q71U36+P04350+Q3ZCM7+P07437+P68363+Q9BQE3+Q6PEY2+Q13885+Q9BVA1+Q9BUF5); assay: Inhibition of tubulin polymerization in human HeLa cells assessed as reduction in mitotic spindle formation by measuring aberrant multipolar spindle formation at 0.1 to 0.3 uM after 24 hrs by Hoechst 33342 staining based immunofluorescence microscopic method; assay type: cell-based
Method in brief: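 HeLa seeded overnight on poly-L-lysine-coated slides, treated 24 h with compound or 0.1% DMSO. Fixed, permeabilized, stained with anti-β-tubulin (2 µg/ml) then Alexa Fluor 555 anti-mouse (4 µg/ml); nuclei with Hoechst 33342 (2 µg/ml); spindles imaged by fluorescence microscopy.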

[11] = tested on: HeLa; assay: Cell cycle arrest in human HeLa cells assessed as accumulation at G2/M phase at 0.1 uM after 24 hrs by propidium iodide staining based flow cytometry; assay type: functional
Method in brief: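 HeLa in DMEM + 10% FBS, 125,000 cells/well; compound added after 24 h for 24 h. DNA stained with propidium iodide kit, analysed by flow cytometry within 3 h; debris/clumps gated out; sub-G1, G1, S, G2/M percentages from region markers.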

Structure (SMILES) | IC50 [1] [nM] | inhibition [2] | IC50 [3] [nM] | IC50 [4] [nM] | IC50 [5] [nM] | Kb [6] [×10⁶ /M] | IC50 [7] [nM] | IC50 [8] [nM] | IC50 [9] [nM] | inhibition [10] | Activity [11]
COc1ccc(/C=C(\C)C(=O)c2cc(OC)c3c(c2)OCO3)cc1N | 1 | Active | 1 | 3.9 | 2.3 |  |  |  |  |  | 
COc1cc([C@@H]2c3cc4c(cc3[C@H](O)[C@H]3COC(=O)[C@H]23)OCO4)cc(OC)c1OC |  | Active |  |  |  |  |  |  |  |  | 
COc1ccc2c(c1N)CCC(C(=O)c1ccc(OC)c(OC)c1OC)C2 (racemic) | 27 | Active |  |  |  | 2.4 | 22 | 30 | 47 | Active | Active
COc1ccc(C(=O)C2CCc3c(ccc(OC)c3[N+](=O)[O-])C2)c(OC)c1OC (racemic) | 4200 | Active |  |  |  |  | 860 | 810 | 5300 |  | 
COc1ccc2c(c1)CCC(C(=O)c1ccc(OC)c3c1OCO3)C2 (racemic) | 160000 |  |  |  |  |  | 39000 | 88000 | 38000 |  | 
COc1ccc(C(=O)C2CCc3c(ccc(OC)c3N)C2)cc1OC (racemic) | 52000 |  |  |  |  |  | 6300 | 23000 | 122000 |  | 
COc1ccc2c(c1)CCC(C(=O)c1ccc(OC)c(OC)c1)C2 (racemic) | > 250000 | inactive |  |  |  |  | 221000 | > 250000 | > 250000 |  | 
COc1ccc2c(c1)CCC(C(=O)c1ccc(OC)c(OC)c1O)C2 (racemic) | 75000 |  |  |  |  |  | 38000 | 40000 | ≥ 250000 |  | 
COc1cc2c(cc1N)CC(C(=O)c1ccc(OC)c(OC)c1OC)CC2 (racemic) | 860 |  |  |  |  |  | 480 | 740 | 1300 |  | 
COc1cc2c(cc1[N+](=O)[O-])CC(C(=O)c1ccc(OC)c(OC)c1OC)CC2 (racemic) | > 250000 |  |  |  |  |  | > 250000 | > 250000 | 199000 |  | 
COc1ccc2c(c1)CCC(C(=O)c1ccc(OC)c(OC)c1OC)C2 (racemic) | 240 | Active |  |  |  |  | 170 | 400 | 1200 |  | 
COc1ccc(/C=C\c2cc(OC)c(OC)c(OC)c2)cc1OP(=O)(O)O [FOSBRETABULIN DISODIUM] | 2.1 |  |  |  |  |  | 11 | 13 | 2.9 |  | 
